This note sets out measurements from ChEMBL document CHEMBL4364339, “Systematically Mitigating the p38α Activity of Triazole-based BET Inhibitors” (ACS Med Chem Lett, 2019).

Active and inactive are the calls of the source. The calls are words filed in the database; no cut-off is given here. Some results are limits rather than exact numbers.

Chain of Mitogen-activated protein kinase 14 (Q16539 whole entry, the tested form may be a part): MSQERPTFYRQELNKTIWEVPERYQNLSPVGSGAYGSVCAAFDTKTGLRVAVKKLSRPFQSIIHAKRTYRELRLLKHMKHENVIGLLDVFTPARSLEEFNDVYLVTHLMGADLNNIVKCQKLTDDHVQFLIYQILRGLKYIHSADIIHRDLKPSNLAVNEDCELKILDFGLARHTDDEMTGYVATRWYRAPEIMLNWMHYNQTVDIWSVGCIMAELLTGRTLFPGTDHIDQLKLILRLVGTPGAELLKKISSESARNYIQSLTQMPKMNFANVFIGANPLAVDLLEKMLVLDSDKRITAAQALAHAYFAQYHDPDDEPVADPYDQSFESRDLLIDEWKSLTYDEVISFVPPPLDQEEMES
Chain of SWI/SNF-related matrix-associated actin-dependent regulator of chromatin subfamily A member 2 (P51531 whole entry, the tested form may be a part): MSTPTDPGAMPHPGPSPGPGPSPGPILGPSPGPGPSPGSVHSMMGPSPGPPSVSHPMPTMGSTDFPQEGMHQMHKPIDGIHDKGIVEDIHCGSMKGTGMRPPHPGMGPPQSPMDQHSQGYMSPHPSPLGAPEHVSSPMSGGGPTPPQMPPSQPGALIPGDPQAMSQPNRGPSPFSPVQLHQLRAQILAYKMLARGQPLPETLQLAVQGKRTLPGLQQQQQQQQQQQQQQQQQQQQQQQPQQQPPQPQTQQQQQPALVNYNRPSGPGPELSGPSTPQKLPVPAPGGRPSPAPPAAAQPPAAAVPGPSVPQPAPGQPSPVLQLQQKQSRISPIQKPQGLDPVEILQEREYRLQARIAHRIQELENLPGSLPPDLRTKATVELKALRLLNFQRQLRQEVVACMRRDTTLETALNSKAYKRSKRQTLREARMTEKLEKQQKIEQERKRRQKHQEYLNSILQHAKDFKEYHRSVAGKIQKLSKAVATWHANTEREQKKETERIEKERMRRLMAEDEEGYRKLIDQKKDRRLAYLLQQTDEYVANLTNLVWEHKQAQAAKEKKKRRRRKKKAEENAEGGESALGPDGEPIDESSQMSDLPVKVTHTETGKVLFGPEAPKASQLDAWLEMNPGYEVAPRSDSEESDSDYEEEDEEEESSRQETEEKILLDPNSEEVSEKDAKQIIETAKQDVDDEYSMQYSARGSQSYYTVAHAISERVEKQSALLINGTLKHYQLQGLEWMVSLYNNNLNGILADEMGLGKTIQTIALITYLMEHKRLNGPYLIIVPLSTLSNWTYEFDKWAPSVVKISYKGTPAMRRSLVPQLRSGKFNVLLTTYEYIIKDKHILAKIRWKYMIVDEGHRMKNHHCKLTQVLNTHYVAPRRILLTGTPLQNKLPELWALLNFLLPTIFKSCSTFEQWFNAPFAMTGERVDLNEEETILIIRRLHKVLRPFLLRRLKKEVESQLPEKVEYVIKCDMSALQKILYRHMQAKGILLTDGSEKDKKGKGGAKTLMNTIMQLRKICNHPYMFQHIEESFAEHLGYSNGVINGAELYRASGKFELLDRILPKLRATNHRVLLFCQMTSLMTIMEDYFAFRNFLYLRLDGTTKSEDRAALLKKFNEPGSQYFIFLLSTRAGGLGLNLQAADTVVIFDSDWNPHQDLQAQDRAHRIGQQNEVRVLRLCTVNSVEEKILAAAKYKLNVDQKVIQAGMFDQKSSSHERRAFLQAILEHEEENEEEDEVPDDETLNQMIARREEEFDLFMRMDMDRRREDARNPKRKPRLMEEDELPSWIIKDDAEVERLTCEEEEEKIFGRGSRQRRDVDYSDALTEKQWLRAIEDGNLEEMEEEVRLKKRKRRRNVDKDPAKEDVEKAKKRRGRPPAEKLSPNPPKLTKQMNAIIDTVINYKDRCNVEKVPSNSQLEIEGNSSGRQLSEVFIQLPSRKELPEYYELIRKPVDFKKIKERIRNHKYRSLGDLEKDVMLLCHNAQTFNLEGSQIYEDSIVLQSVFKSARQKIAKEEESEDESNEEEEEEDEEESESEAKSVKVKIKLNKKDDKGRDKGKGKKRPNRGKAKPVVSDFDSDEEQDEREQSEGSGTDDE

The target of one assay is CREB-binding protein (Homo sapiens, UniProt Q92793). Briefly: Binding affinity to human partial length CREBBP (R1081 to G1197 residues) expressed in bacterial expression system by BROMOscan assay. In outline: (§1)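 Dissociation constants from BROMOscan competition binding; mean and standard error of two independent trials.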
Chain of CREB-binding protein (Q92793 whole entry, the tested form may be a part): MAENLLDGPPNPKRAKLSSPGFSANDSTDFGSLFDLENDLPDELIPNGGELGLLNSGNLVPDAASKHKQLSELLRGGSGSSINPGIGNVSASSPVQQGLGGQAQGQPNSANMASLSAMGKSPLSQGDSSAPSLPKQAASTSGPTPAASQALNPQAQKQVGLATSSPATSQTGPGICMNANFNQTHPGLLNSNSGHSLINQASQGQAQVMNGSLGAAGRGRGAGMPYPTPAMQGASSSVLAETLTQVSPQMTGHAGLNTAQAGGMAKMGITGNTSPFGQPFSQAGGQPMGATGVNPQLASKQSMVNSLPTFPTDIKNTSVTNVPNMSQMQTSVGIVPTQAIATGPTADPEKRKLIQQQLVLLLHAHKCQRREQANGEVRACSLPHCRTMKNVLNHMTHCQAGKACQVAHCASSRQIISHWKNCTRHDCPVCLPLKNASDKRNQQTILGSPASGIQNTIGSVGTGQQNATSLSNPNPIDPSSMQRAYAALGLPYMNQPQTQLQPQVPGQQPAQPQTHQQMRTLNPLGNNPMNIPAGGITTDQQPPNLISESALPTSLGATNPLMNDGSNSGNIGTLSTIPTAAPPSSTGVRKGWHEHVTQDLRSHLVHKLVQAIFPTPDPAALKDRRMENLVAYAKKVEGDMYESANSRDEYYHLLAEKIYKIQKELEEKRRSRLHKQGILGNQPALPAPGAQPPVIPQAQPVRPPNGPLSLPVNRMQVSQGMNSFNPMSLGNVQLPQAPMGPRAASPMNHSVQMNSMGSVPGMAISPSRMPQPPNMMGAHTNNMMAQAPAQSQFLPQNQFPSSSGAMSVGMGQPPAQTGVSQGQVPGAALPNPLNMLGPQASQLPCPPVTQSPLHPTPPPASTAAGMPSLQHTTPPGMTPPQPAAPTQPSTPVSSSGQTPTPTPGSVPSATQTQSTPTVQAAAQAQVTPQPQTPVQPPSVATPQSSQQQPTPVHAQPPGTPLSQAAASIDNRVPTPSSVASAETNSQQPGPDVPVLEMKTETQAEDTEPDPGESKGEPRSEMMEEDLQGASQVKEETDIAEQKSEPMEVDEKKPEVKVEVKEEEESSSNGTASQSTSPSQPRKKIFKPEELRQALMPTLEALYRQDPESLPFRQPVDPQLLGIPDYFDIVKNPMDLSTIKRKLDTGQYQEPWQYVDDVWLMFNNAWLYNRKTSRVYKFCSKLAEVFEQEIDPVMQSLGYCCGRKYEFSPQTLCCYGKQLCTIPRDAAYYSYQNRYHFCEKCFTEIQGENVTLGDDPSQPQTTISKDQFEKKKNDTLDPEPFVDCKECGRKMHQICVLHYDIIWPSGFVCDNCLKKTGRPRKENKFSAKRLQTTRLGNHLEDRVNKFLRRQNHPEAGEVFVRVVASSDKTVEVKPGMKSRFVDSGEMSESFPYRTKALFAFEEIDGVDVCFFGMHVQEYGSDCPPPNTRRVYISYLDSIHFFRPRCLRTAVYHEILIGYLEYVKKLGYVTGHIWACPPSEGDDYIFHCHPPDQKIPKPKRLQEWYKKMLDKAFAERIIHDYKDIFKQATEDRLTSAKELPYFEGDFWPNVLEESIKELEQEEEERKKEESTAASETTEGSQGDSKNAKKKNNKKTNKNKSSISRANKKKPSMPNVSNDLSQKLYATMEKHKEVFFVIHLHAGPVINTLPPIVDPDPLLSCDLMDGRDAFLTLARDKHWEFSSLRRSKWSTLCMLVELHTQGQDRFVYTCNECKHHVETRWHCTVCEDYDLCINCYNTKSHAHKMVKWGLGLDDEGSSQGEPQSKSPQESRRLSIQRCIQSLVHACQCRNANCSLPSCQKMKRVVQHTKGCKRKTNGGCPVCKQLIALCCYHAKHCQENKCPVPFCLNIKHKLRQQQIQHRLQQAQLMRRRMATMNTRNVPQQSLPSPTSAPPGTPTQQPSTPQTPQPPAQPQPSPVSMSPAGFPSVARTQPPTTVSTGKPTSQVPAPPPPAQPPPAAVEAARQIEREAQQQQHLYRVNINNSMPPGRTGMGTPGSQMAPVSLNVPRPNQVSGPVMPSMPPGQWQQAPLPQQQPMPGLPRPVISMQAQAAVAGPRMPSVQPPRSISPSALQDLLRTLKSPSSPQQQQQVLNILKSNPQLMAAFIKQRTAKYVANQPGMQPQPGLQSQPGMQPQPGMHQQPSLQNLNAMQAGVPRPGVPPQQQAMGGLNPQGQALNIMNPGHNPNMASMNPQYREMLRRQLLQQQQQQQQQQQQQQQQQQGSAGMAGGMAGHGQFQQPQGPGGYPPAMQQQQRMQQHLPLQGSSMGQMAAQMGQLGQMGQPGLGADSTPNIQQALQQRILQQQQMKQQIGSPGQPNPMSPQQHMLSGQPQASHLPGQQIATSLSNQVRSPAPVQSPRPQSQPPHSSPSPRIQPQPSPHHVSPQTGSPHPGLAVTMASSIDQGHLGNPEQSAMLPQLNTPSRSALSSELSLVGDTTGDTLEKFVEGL
Consider `Cc1cc(C)cc(Oc2cccc(-c3c(C)nnn3C3CCN(C(=N)N)CC3)n2)c1`, for which the Kd was > 100 µM.
On the same count and under the same terms, next, `Cc1cc(C)cc(Nc2cccc(-c3c(C)nnn3C3CCN(C(=N)N)CC3)n2)c1`: 78 µM.

For the next assay, the species on record is Homo sapiens. The assay is described as follows: Selectivity index, ratio of Kd for human full length p38-alpha (M1 to S360 residues) expressed in bacterial cells to Kd for human partial length BRD4 bromodomain 1 long isoform (N44 to E168 residues) expressed in bacterial cells. The assay is classed as cell-based.
Turning to `Cc1cc(C)cc(Oc2cccc(-c3c(C)nnn3C3CCN(C(=N)N)CC3)n2)c1`, the Ratio was > 100.

For a further assay, the target named is T1, Bromodomain-containing protein 4 (Homo sapiens, UniProt O60885). Briefly: Inhibition of biotinylated histone H4 peptide binding to BRD4 bromodomain 1 (44 to 168 residues) (unknown origin) after 60 mins by Alphascreen method. In general terms: Alpha assays give light when donor and acceptor beads are brought close together.
Consider `Cc1cc(C)cc(Oc2nccc(-c3c(-c4ccc(F)cc4)nnn3C3CCNCC3)n2)c1`, for which the concentration for half-maximal inhibition (IC50) is 27 µM.
Still for that read-out and setting: under `Cc1cc(C)cc(Oc2cccc(-c3c(C)nnn3C3CCN(C(=N)N)CC3)n2)c1` stands 1.7 µM.

The next assay has as its target T1, Bromodomain-containing protein 4. Briefly: Inhibition of BRD4 bromodomain 1 in human MM1S cells assessed as decrease in c-MYC expression after 6 hrs by Western blot analysis. The assay is classed as cell-based. Background: A western blot detects proteins with antibodies after separation by electrophoresis.
Take `Cc1cc(C)cc(Oc2nccc(-c3c(C)nnn3C3CCNCC3)n2)c1`: the inhibition result is “Active”.
The same measure, in the same setting: under `Cc1cc(C)cc(Nc2cccc(-c3c(C)nnn3C3CCNCC3)n2)c1` stands “Active”.

A further assay is filed under the species Homo sapiens. The assay is described as follows: Selectivity index, ratio of Kd for human full length p38-alpha (M1 to S360 residues) expressed in bacterial cells to Kd for human partial length BRD4 bromodomain 2 long isoform (K333 to E460 residues) expressed in bacterial cells. The assay is classed as cell-based.
Turning to `Cc1cc(C)cc(Oc2cccc(-c3c(C)nnn3C3CCN(C(=N)N)CC3)n2)c1`, the Ratio was > 100.

The target in another assay is SWI/SNF-related matrix-associated actin-dependent regulator of chromatin subfamily A member 2 (Homo sapiens, UniProt P51531). Briefly: Binding affinity to human partial length SMARCA2 (S1377 to Q1486 residues) expressed in bacterial expression system by BROMOscan assay. In outline:
as §1
`Cc1cc(C)cc(Oc2cccc(-c3c(C)nnn3C3CCN(C(=N)N)CC3)n2)c1`: the Kd is > 100 µM.
The same measure, in the same setting: next, `Cc1cc(C)cc(Nc2cccc(-c3c(C)nnn3C3CCN(C(=N)N)CC3)n2)c1`: > 100 µM.

A further assay addresses Mitogen-activated protein kinase 14 (Homo sapiens, UniProt Q16539). Briefly: Binding affinity to wild-type human full length p38-alpha (M1 to S360 residues) expressed in bacterial expression system by Kinomescan method. In outline: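 Kd for p38α from KINOMEscan binding; mean and standard error of two independent trials.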
In turn, `Cc1cc(C)cc(Oc2cccc(-c3c(-c4ccc(F)cc4)nnn3C3CCNCC3)n2)c1` showed a dissociation constant Kd of 5 µM.
The same measure, in the same setting: under `Cc1cc(C)cc(Nc2cccc(-c3c(-c4ccc(F)cc4)nnn3C3CCNCC3)n2)c1` stands 6.5 µM; under `Cc1cc(C)cc(Oc2nccc(-c3c(-c4ccc(F)cc4)nnn3C3CCNCC3)n2)c1`, 0.12 µM.
As to `Cc1cc(C)cc(Oc2cccc(-c3c(C)nnn3C3CCN(C(=N)N)CC3)n2)c1`, the equilibrium dissociation constant (Kd) was > 200 µM.
On the same count and under the same terms, under `Cc1cc(C)cc(Nc2nccc(-c3c(-c4ccc(F)cc4)nnn3C3CCNCC3)n2)c1` stands 0.0022 µM; under `Cc1cc(C)cc(Nc2cccc(-c3c(C)nnn3C3CCN(C(=N)N)CC3)n2)c1`, > 25 µM.

Another assay concerns MM1.S. The assay is described as follows: Antiproliferative activity against human MM1S cells assessed as reduction in cell viability after 69 hrs by Alamar blue assay. It counts as functional, cell-based. In outline: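 MM.1S cell viability, read as EC50 from a nonlinear curve fit; mean ± SEM of three biological replicates, each run in three technical replicates.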
For orientation: Alamar Blue is a resazurin reagent that responds to reducing activity.
Turning to `Cc1cc(C)cc(Oc2nccc(-c3c(C)nnn3C3CCNCC3)n2)c1`, the EC50 worked out at 6.6 µM.
On the same count and under the same terms, under `Cc1cc(C)cc(Nc2cccc(-c3c(C)nnn3C3CCNCC3)n2)c1` stands 6.3 µM; under `Cc1cc(C)cc(Oc2cccc(-c3c(C)nnn3C3CCN(C(=N)N)CC3)n2)c1`, > 50 µM.
Regarding `Cc1cc(C)cc(Oc2cccc(-c3c(C)nnn3C3CCNCC3)n2)c1`, the EC50 was 2.9 µM.
`Cc1cc(C)cc(Nc2cccc(-c3c(C)nnn3C3CCN(C(=N)N)CC3)n2)c1`: the half-maximal effective concentration (EC50) was > 50 µM.
Take `Cc1cc(C)cc(Oc2nccc(-c3c(C)nnn3C3CCN(C(=N)N)CC3)n2)c1`: the half-maximal effective concentration (EC50) was > 50 µM.

The species entered for the next assay is Homo sapiens. The assay is described as follows: Selectivity ratio of compound effect on human full length p38-alpha (M1 to S360 residues) expressed in bacterial cells over compound effect on human partial length BRD4 bromodomain 1 long isoform (N44 to E168 residues) expressed in bacterial cells. The assay is classed as cell-based.
On to `Cc1cc(C)cc(Nc2nccc(-c3c(-c4ccc(F)cc4)nnn3C3CCNCC3)n2)c1`, for which the Selectivity ratio is > 10000.

The target of another assay is T1, Bromodomain-containing protein 4. Briefly: Inhibition of BRD4 bromodomain 1 (unknown origin) expressed in Escherichia coli Bl21(DE3)-pRARE cells by fluorescence anisotropy. In a few lines:
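BRD4-D1 ligand displacement read by fluorescence anisotropy, reported as IC50; mean and standard deviation of three independent trials; IC50 above 100 μM reported as >100.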
Consider `Cc1cc(C)cc(Oc2cncc(-c3c(C)nnn3C3CCN(C(=N)N)CC3)c2)c1`, for which the half-maximal inhibitory concentration (IC50) was > 100 µM.
The same measure, in the same setting: under `CCCc1nnn(C2CCN(C(=N)N)CC2)c1-c1ccnc(Oc2cc(C)cc(C)c2)n1` stands > 100 µM.
Still for that read-out and setting: next, `Cc1cc(C)cc(Oc2nccc(-c3c(C)nnn3C3CCNCC3)n2)c1`: 11 µM.
On the same count and under the same terms, under `Cc1cc(C)cc(Nc2cccc(-c3c(C)nnn3C3CCNCC3)n2)c1` stands 3.9 µM; under `Cc1cc(C)cc(Oc2nccc(-c3c(-c4ccc(F)cc4)nnn3C3CCNCC3)n2)c1`, > 100 µM; under `Cc1cc(C)cc(Oc2nccc(-c3c(C4CCCCC4)nnn3C3CCNCC3)n2)c1`, > 100 µM.
Turning to `Cc1cc(C)cc(Oc2nccc(-c3c(C(C)(C)C)nnn3C3CCNCC3)n2)c1`, the IC50 was > 100 µM.
On the same count and under the same terms, under `Cc1cc(C)cc(Oc2nccc(-c3c(C(C)C)nnn3C3CCN(C(=N)N)CC3)n2)c1` stands > 100 µM.
Still for that read-out and setting: under `Cc1cc(C)cc(Oc2nccc(-c3c(C4CCCC4)nnn3C3CCNCC3)n2)c1` stands > 100 µM.

The next assay shares this target. Briefly: Binding affinity to human partial length BRD4 bromodomain 1 long isoform (N44 to E168 residues) expressed in bacterial expression system by BROMOscan assay. In a few lines: as §1
On to `Cc1cc(C)cc(Oc2cccc(-c3c(C)nnn3C3CCN(C(=N)N)CC3)n2)c1`, for which the Kd stood at 1.1 µM.
With `Cc1cc(C)cc(Nc2cccc(-c3c(C)nnn3C3CCN(C(=N)N)CC3)n2)c1`, the Kd stood at 1.2 µM.

The target is the same in a further assay. The assay is described as follows: Binding affinity to human partial length BRD4 bromodomain 2 long isoform (K333 to E460 residues) expressed in bacterial expression system by BROMOscan assay. In a few lines:
as §1
Consider `Cc1cc(C)cc(Oc2cccc(-c3c(C)nnn3C3CCN(C(=N)N)CC3)n2)c1`, for which the Kd is 0.94 µM. In other words, the sub-micromolar range.
`Cc1cc(C)cc(Nc2cccc(-c3c(C)nnn3C3CCN(C(=N)N)CC3)n2)c1` registered an equilibrium dissociation constant (Kd) of 2.1 µM.

As usually defined, the Kd is the equilibrium constant for the complex coming apart. Broadly, the IC50 is the midpoint of a concentration-inhibition curve. Low readings indicate higher potency, high ones lower potency. By EC50 is commonly meant the concentration needed to bring the measured effect to its halfway point.
